Data published in ChEMBL document CHEMBL3393033, “6-(Azaindol-2-yl)pyridine-3-sulfonamides as potent and selective inhibitors targeting hepatitis C virus NS4B” (Bioorg Med Chem Lett, 2015).
Activity calls are given as the source filed them. The rule behind the calls is not given here.

Columns and labels:
[1] = Toxicity in human HuH7 cells infected with genotype 1b Hepatitis C virus bicistronic replicon Con1 assessed as reduction in GAPDH RNA after 3 days by RT-PCR analysis; assay type: cell-based, Huh-7
Outline: (§1)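 Huh7 cells carrying a genotype 1b (Con1) bicistronic HCV replicon seeded at 5000 cells/well. Compound added at a final DMSO concentration of 0.5%, then incubated at 37°C for 3 days. Replicon RNA, and GAPDH RNA as the endogenous selectivity control, quantified by real-time RT-PCR. Values are the average of at least two independent determinations.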

[2] = system: Hepatitis C virus; assay: Antiviral activity against genotype 1b Hepatitis C virus bicistronic replicon Con1 infected in human HuH7 cells after 3 days by RT-PCR analysis; assay type: functional, cell-based, Hepacivirus hominis; conditions: genotype 1b Con1, Huh-7, 72 h; outline: as §1
[3] = Ratio of plasma concentration in Sprague-Dawley rat at 10 mg/kg, po administered as single dose after 6 hrs to EC50 for genotype 1b Hepatitis C virus bicistronic replicon Con1 infected in human HuH7 cells; assay type: ADME, organism-based, Huh-7; set-up: dose 10 mg/kg, route oral; conditions: in vivo
Outline: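 Male Sprague Dawley rats (n = 2) received a single 10 mg/kg oral dose in 0.4% hydroxypropyl methylcellulose suspension. Plasma concentration at 6 h post-dose was measured by LC-MS/MS and divided by the Con1 1b replicon EC₅₀ from the Huh7 RT-PCR assay.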

[4] = AUC (0 to 24 hrs) in monkey at 3 mg/kg, po by LC-MS/MS analysis; conditions: cynomolgus monkey, plasma
[5] = Ratio of drug level in liver to plasma Sprague-Dawley rat plasma at 10 mg/kg, po administered as single dose by LC-MS/MS analysis; assay type: ADME, organism-based; set-up: dose 10 mg/kg, route oral
Outline: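 Male Sprague Dawley rats (n = 2) received 10 mg/kg orally as a suspension in 0.4% hydroxypropyl methylcellulose, after lyophilization from acetonitrile/water (1:1). Liver and plasma concentrations were measured at 6 h post-dose by LC-MS/MS and expressed as a liver/plasma ratio.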

[6] = AUC (0 to 24 hrs) in dog plasma at 2 mg/kg, po by LC-MS/MS analysis; assay type: ADME, organism-based, Canis lupus familiaris; set-up: time < 24 hr, dose 2 mg/kg, route oral
Outline: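 Male beagle dogs (n = 2) were dosed orally at 2 mg/kg. Compound was lyophilized from acetonitrile/water (1:1) and given as a suspension in 0.4% hydroxypropyl methylcellulose. Plasma was collected at 30 min and at 1, 2, 4, 8 and 24 h for LC-MS/MS.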

[7] = Ratio of plasma concentration in po dosed monkey at 8 hrs to EC50 for genotype 1b Hepatitis C virus bicistronic replicon Con1 infected in human Huh7 cells; assay type: ADME, organism-based, Huh-7; conditions: in vivo
Outline: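 Monkeys: male cynomolgus (n = 2) dosed orally at 3 mg/kg as a suspension in 0.4% hydroxypropyl methylcellulose. Plasma level at 8 h post-dose was measured by LC-MS/MS and expressed relative to the replicon 1b EC₅₀.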

[8] = AUC (0 to 6 hrs) in Sprague-Dawley rat plasma at 10 mg/kg, po administered as single dose by LC-MS/MS analysis; assay type: ADME, organism-based; set-up: time < 6 hr, dose 10 mg/kg, route oral
Outline: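 Male Sprague Dawley rats (n = 2) were dosed once orally at 10 mg/kg. Compound was lyophilized from acetonitrile/water (1:1) and given as a suspension in 0.4% hydroxypropyl methylcellulose. Plasma was sampled at 30 min and at 1, 2, 3, 4 and 6 h post-dose for LC-MS/MS. AUC is over 0–6 h.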

[9] = Ratio of plasma concentration in po dosed dog at 8 hrs to EC50 for genotype 1b Hepatitis C virus bicistronic replicon Con1 infected in human Huh7 cells; assay type: ADME, organism-based, Huh-7; conditions: in vivo
Outline: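 Dogs: male beagles (n = 2) dosed orally at 2 mg/kg as a suspension in 0.4% hydroxypropyl methylcellulose. Plasma concentration at 8 h post-dose was measured by LC-MS/MS and divided by the replicon 1b EC₅₀.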

[10] = system: Hepatitis C virus; assay: Antiviral activity against HCV genotype 1b Con1 replicon cells expressing NS4B V105M mutant grown under serial passage in presence of 1x to 30x EC90 level of compound assessed as reduction in replicon RNA levels relative to wild type HCV genotype 1b Con1; assay type: functional, Hepacivirus hominis
[11] = system: Hepacivirus hominis; assay: Inhibition of Hepatitis C virus NS5B polymerase up to 10000 nM
[12] = system: Hepatitis C virus; assay: Antiviral activity against HCV genotype 1b Con1 replicon cells expressing NS4B F98C mutant grown under serial passage in presence of 1x to 30x EC90 level of compound assessed as reduction in replicon RNA levels relative to wild type HCV genotype 1b Con1; assay type: functional, Hepacivirus hominis
[13] = system: Hepacivirus hominis; assay: Inhibition of Hepatitis C virus NS3 protease up to 10000 nM

SMILES | EC50 [2] | Ratio [3] | Kp [5] | AUC(0-t) at 6 h [8] | IC50 at 3 days [1] | other results
Cc1cnc2c(C#N)c(-c3ccc(S(=O)(=O)N[C@@H](C)C(F)(F)F)cn3)n(C3CCC3)c2c1 | 0.119 µM | – | – | – | > 10 µM | –
CCc1cnc2c(c1)c(C#N)c(-c1ccc(S(=O)(=O)N[C@@H](C)C(F)(F)F)cn1)n2C1CCC1 | 0.015 µM | 27 | 13 | 2.63 µM·h | > 5.16 µM | –
Cc1cnc2c(c1)c(C#N)c(-c1ncc(S(=O)(=O)N[C@@H](C)C(F)(F)F)cn1)n2C1CCC1 | 0.16 µM | – | – | – | > 10 µM | –
COc1ncc2c(C#N)c(-c3ccc(S(=O)(=O)N[C@@H](C)C(F)(F)F)cn3)n(C3CCC3)c2n1 | 0.24 µM | – | – | – | > 10 µM | –
C[C@H](NS(=O)(=O)c1ccc(-c2c(C#N)c3ccc(Cl)nc3n2C2CCC2)nc1)C(F)(F)F | 0.7 µM | – | – | – | 6.3 µM | –
Cc1ccc2c(C#N)c(-c3ccc(S(=O)(=O)N[C@@H](C)C(F)(F)F)cn3)n(C3CCC3)c2n1 | 0.087 µM | – | – | – | > 10 µM | –
COc1ccc2c(C#N)c(-c3ccc(S(=O)(=O)N[C@@H](C)C(F)(F)F)cn3)n(C3CCC3)c2n1 | 0.96 µM | – | – | – | 9.7 µM | –
COc1cnc2c(c1)c(C#N)c(-c1ccc(S(=O)(=O)N[C@@H](C)C(F)(F)F)cn1)n2CC1CC1 | 0.3 µM | – | – | – | 7.9 µM | –
COc1cnc2c(c1)c(C#N)c(-c1ccc(S(=O)(=O)N[C@@H](C)C(F)(F)F)cn1)n2C1CCC1 | 0.027 µM | 30 | 14 | 7.61 µM·h | > 9 µM | fold change (FC) [10]: 17; inhibition [11]: inactive; fold change (FC) [12]: 25; AUC(0-t) at 24 h [4]: 2.28 µM·h; AUC(0-t) at 24 h [6]: 4.18 µM·h; Ratio [7]: 4; inhibition [13]: inactive; Ratio [9]: 6
C[C@H](NS(=O)(=O)c1ccc(-c2c(C#N)c3cnc(Cl)cc3n2C2CCC2)nc1)C(F)(F)F | 0.26 µM | – | – | – | 1.31 µM | –
C[C@H](NS(=O)(=O)c1ccc(-c2c(C#N)c3cc(C(F)(F)F)cnc3n2C2CCC2)nc1)C(F)(F)F | 0.002 µM | 503 | 44 | 5.83 µM·h | > 10 µM | AUC(0-t) at 24 h [4]: 5.44 µM·h; AUC(0-t) at 24 h [6]: 8.16 µM·h; Ratio [7]: 105; Ratio [9]: 125
C[C@H](NS(=O)(=O)c1ccc(-c2c(C#N)c3cc(F)cnc3n2C2CCC2)nc1)C(F)(F)F | 0.046 µM | 23 | 6 | 8.78 µM·h | > 10 µM | –
Cc1cc2c(C#N)c(-c3ccc(S(=O)(=O)N[C@@H](C)C(F)(F)F)cn3)n(C3CCC3)c2cn1 | 1.4 µM | – | – | – | > 10 µM | –
C[C@H](NS(=O)(=O)c1ccc(-c2c(C#N)c3cc(Cl)cnc3n2CC2CC2)nc1)C(F)(F)F | 0.039 µM | – | – | – | > 10 µM | –
CC(C)Oc1cnc2c(c1)c(C#N)c(-c1ccc(S(=O)(=O)N[C@@H](C)C(F)(F)F)cn1)n2C1CCC1 | 7.6 µM | – | – | – | > 10 µM | –
Cc1cnc2c(c1)c(C#N)c(-c1ccc(S(=O)(=O)N[C@@H](C)C(F)(F)F)cn1)n2C1CCC1 | 0.013 µM | 55 | 9 | 6.92 µM·h | > 10 µM | AUC(0-t) at 24 h [4]: 0.641 µM·h; AUC(0-t) at 24 h [6]: 5.67 µM·h; Ratio [7]: 1; Ratio [9]: 14

More lines, in order of falling EC50 [2], values ahead:

EC50 [2] | Ratio [3] | Kp [5] | AUC(0-t) at 6 h [8] | SMILES | IC50 at 3 days [1] | other results
2.15 µM | – | – | – | CCCOc1cnc2c(c1)c(C#N)c(-c1ccc(S(=O)(=O)N[C@@H](C)C(F)(F)F)cn1)n2C1CCC1 | > 10 µM | –
0.97 µM | – | – | – | C[C@H](NS(=O)(=O)c1ccc(-c2c(C#N)c3cnc(OC(F)F)nc3n2C2CCC2)nc1)C(F)(F)F | > 10 µM | –
0.53 µM | – | – | – | C[C@H](NS(=O)(=O)c1ccc(-c2c(C#N)c3cc(Cl)ncc3n2C2CCC2)nc1)C(F)(F)F | > 10 µM | –
0.23 µM | – | – | – | Cc1cc2c(cn1)c(C#N)c(-c1ccc(S(=O)(=O)N[C@@H](C)C(F)(F)F)cn1)n2C1CCC1 | > 10 µM | –
0.217 µM | – | – | – | C[C@H](NS(=O)(=O)c1ccc(-c2c(C#N)c3cccnc3n2C2CCC2)nc1)C(F)(F)F | > 10 µM | –
0.2 µM | – | – | – | CCOc1cnc2c(c1)c(C#N)c(-c1ccc(S(=O)(=O)N[C@@H](C)C(F)(F)F)cn1)n2C1CCC1 | > 10 µM | –
0.15 µM | – | – | – | COc1cnc2c(c1)c(C#N)c(-c1ccc(S(=O)(=O)N[C@@H](C)C(F)(F)F)cn1)n2C1CCCC1 | > 10 µM | –
0.094 µM | – | – | – | C[C@H](NS(=O)(=O)c1ccc(-c2c(C#N)c3ncc(Cl)cc3n2C2CCC2)nc1)C(F)(F)F | 2.5 µM | –
0.087 µM | – | – | – | Cc1cnc2c(c1)c(C#N)c(-c1ccc(S(=O)(=O)N[C@@H](C)C(F)(F)F)cc1)n2C1CCC1 | > 10 µM | –
0.05 µM | 36 | 7 | 9.37 µM·h | C[C@H](NS(=O)(=O)c1ccc(-c2c(C#N)c3cc(OC(F)F)cnc3n2C2CCC2)nc1)C(F)(F)F | > 10 µM | –
0.04 µM | 32 | 11 | 10.2 µM·h | C[C@H](NS(=O)(=O)c1ccc(-c2c(C#N)c3cc(C4CC4)cnc3n2C2CCC2)nc1)C(F)(F)F | > 10 µM | –
0.027 µM | 40 | 19 | 6.84 µM·h | C[C@H](NS(=O)(=O)c1ccc(-c2c(C#N)c3cc(Cl)cnc3n2C2CCCC2)nc1)C(F)(F)F | > 10 µM | AUC(0-t) at 24 h [4]: 0.29 µM·h; AUC(0-t) at 24 h [6]: 2.07 µM·h; Ratio [7]: 0.3; Ratio [9]: 2
0.017 µM | 22 | 23 | 2.39 µM·h | C[C@H](NS(=O)(=O)c1ccc(-c2c(C#N)c3cc(Cl)cnc3n2C2CCC2)nc1)C(F)(F)F | > 10 µM | AUC(0-t) at 24 h [4]: 1.03 µM·h; AUC(0-t) at 24 h [6]: 4.08 µM·h; Ratio [7]: 2; Ratio [9]: 12
